Reference: the array DNA melting data of Ke et al. (doi:10.1101/2024.01.08.574731)

Columns and labels:
[1] = folding enthalpy; higher = less favourable; fluorescence melt of hairpins on a sequencing array, two-state fit; settings: sodium 0.088 M
Outline: (§1)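 With Cy3 and quencher oligos annealed, library hairpins on a sequenced MiSeq flow cell were imaged for Cy3 fluorescence in 50 mM Na-HEPES pH 8.0, 25 mM NaCl, in 2.5 °C steps up to 60 °C. Melting temperature and folding enthalpy were derived from bootstrapped two-state fits of signals normalised to pre-quench Cy3 and to control constructs. Four replicates were combined by inverse variance, with fitted temperatures raised by 9.35 °C to match UV melts.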

[2] = melting temperature; fluorescence melt of hairpins on a sequencing array, two-state fit, raised by 9.35 °C to match UV melts; settings: sodium 0.088 M
Outline: as §1

| Sequence | folding enthalpy [1] | Tm [2] |
| --- | --- | --- |
| GATCTCAGTGGAGATC ((((((....)))))) | -40.9 kcal/mol | 52.6 °C |
| GATCTCATAAGAGATC ((((((....)))))) | -38.7 kcal/mol | 52.3 °C |
| GATCTCATATGAGATC ((((((....)))))) | -43.8 kcal/mol | 54.2 °C |
| GATCTCATGAGAGATC ((((((....)))))) | -32 kcal/mol | 54.2 °C |
| GATCTCATGTGAGATC ((((((....)))))) | -36.2 kcal/mol | 52.9 °C |
| GATCTCATTGAGATC ((((((...)))))) | -34.9 kcal/mol | 54.2 °C |
| GATCTCCACCGAGATC ((((((....)))))) | -37.2 kcal/mol | 51.9 °C |
| GATCTCCATGGAGATC ((((((....)))))) | -42 kcal/mol | 57.4 °C |
| GATCTCCCCAGAGATC ((((((....)))))) | -42.9 kcal/mol | 55.7 °C |
| GATCTCCCCGAGATC ((((((...)))))) | -36.9 kcal/mol | 55.3 °C |
| GATCTCCCCTGAGATC ((((((....)))))) | -45.1 kcal/mol | 51.6 °C |
| GATCTCCCGGAGATC ((((((...)))))) | -37.4 kcal/mol | 53.8 °C |
| GATCTCCCTGGAGATC ((((((....)))))) | -43.7 kcal/mol | 59.4 °C |
| GATCTCCGCGGAGATC ((((((....)))))) | -50.1 kcal/mol | 60.9 °C |
| GATCTCCGTAGAGATC ((((((....)))))) | -42 kcal/mol | 55.1 °C |
| GATCTCCTCAGAGATC ((((((....)))))) | -37.7 kcal/mol | 55.9 °C |
| GATCTCGACGGAGATC ((((((....)))))) | -48.4 kcal/mol | 54.3 °C |
| GATCTCGATGGAGATC ((((((....)))))) | -33.4 kcal/mol | 52.9 °C |
| GATCTCGCAGAGATC ((((((...)))))) | -30.5 kcal/mol | 68 °C |
| GATCTCGCCAGAGATC ((((((....)))))) | -37.1 kcal/mol | 69 °C |
| GATCTCGCCCGAGATC ((((((....)))))) | -39.2 kcal/mol | 56.2 °C |
| GATCTCGCGCGAGATC ((((((....)))))) | -48.4 kcal/mol | 62.5 °C |
| GATCTCGCTGGAGATC ((((((....)))))) | -36.8 kcal/mol | 54.3 °C |
| GATCTCGGAAACAAGATC (((((.(....).))))) | -15 kcal/mol | 29 °C |

| Sequence | folding enthalpy [1] | Tm [2] |
| --- | --- | --- |
| GATCTCGGACGAGATC ((((((....)))))) | -35.1 kcal/mol | 60.3 °C |
| GATCTCGGAGGAGATC ((((((....)))))) | -44.4 kcal/mol | 55.7 °C |
| GATCTCGGATGAGATC ((((((....)))))) | -33.7 kcal/mol | 57 °C |
| GATCTCGGTGGAGATC ((((((....)))))) | -4.26 kcal/mol | 68.6 °C |
| GATCTCGTACGAGATC ((((((....)))))) | -39.7 kcal/mol | 61.7 °C |
| GATCTCGTCAGAGATC ((((((....)))))) | -37.5 kcal/mol | 68.5 °C |
| GATCTCGTCGAGATC ((((((...)))))) | -31.1 kcal/mol | 55.7 °C |
| GATCTCGTGGAGATC ((((((...)))))) | -39 kcal/mol | 54.5 °C |
| GATCTCGTGTGAGATC ((((((....)))))) | -37 kcal/mol | 53.1 °C |
| GATCTCGTTGGAGATC ((((((....)))))) | -42.3 kcal/mol | 54.2 °C |
| GATCTCTAGAGAGATC ((((((....)))))) | -40.9 kcal/mol | 51 °C |
| GATCTCTAGGAGATC ((((((...)))))) | -39.1 kcal/mol | 52.9 °C |
| GATCTCTAGTGAGATC ((((((....)))))) | -36.9 kcal/mol | 50.3 °C |
| GATCTCTATAGAGATC ((((((....)))))) | -38.7 kcal/mol | 55 °C |
| GATCTCTCAGAGATC ((((((...)))))) | -33.8 kcal/mol | 54.2 °C |
| GATCTCTCCGGAGATC ((((((....)))))) | -39.6 kcal/mol | 56.2 °C |
| GATCTCTCTGGAGATC ((((((....)))))) | -42.8 kcal/mol | 54.8 °C |
| GATCTCTCTTGAGATC ((((((....)))))) | -37.9 kcal/mol | 53.5 °C |
| GATCTCTGGGAGATC ((((((...)))))) | -34.7 kcal/mol | 53.6 °C |
| GATCTCTGTGGAGATC ((((((....)))))) | -37.1 kcal/mol | 57.2 °C |
| GATCTCTTAGAGATC ((((((...)))))) | -38.9 kcal/mol | 53.1 °C |
| GATCTCTTCTGAGATC ((((((....)))))) | -39.8 kcal/mol | 54.7 °C |
| GATCTCTTGTGAGATC ((((((....)))))) | -48.6 kcal/mol | 53.1 °C |
| GATCTCTTTAGAGATC ((((((....)))))) | -44.9 kcal/mol | 61.8 °C |

| Sequence | folding enthalpy [1] | Tm [2] |
| --- | --- | --- |
| GATCTCTTTCGAGATC ((((((....)))))) | -28.2 kcal/mol | 52.2 °C |
| GATCTGAATCAGATC ((((((...)))))) | -34 kcal/mol | 44.7 °C |
| GATCTGACAACAGATC ((((((....)))))) | -36.6 kcal/mol | 46.5 °C |
| GATCTGACATCAGATC ((((((....)))))) | -33.5 kcal/mol | 48.3 °C |
| GATCTGACGCCAGATC ((((((....)))))) | -33.5 kcal/mol | 48.6 °C |
| GATCTGACTACAGATC ((((((....)))))) | -36.9 kcal/mol | 49.5 °C |
| GATCTGAGGCAGATC ((((((...)))))) | -31.4 kcal/mol | 47.5 °C |
| GATCTGAGGGCAGATC ((((((....)))))) | -33.4 kcal/mol | 47.7 °C |
| GATCTGATACCAGATC ((((((....)))))) | -40.8 kcal/mol | 47.1 °C |
| GATCTGATTCCAGATC ((((((....)))))) | -34 kcal/mol | 48.5 °C |
| GATCTGCAGACAGATC ((((((....)))))) | -40 kcal/mol | 51.2 °C |
| GATCTGCCCACAGATC ((((((....)))))) | -37 kcal/mol | 52.4 °C |
| GATCTGCCCGCAGATC ((((((....)))))) | -46.4 kcal/mol | 59.7 °C |
| GATCTGCGACCAGATC ((((((....)))))) | -35 kcal/mol | 46.6 °C |
| GATCTGCGCACAGATC ((((((....)))))) | -38.3 kcal/mol | 52.8 °C |
| GATCTGCGCCAGATC ((((((...)))))) | -35.3 kcal/mol | 50.8 °C |
| GATCTGCGCTCAGATC ((((((....)))))) | -39.7 kcal/mol | 49.3 °C |
| GATCTGCGGGCAGATC ((((((....)))))) | -42.9 kcal/mol | 60.7 °C |
| GATCTGCGTTCAGATC ((((((....)))))) | -37.5 kcal/mol | 48.8 °C |
| GATCTGCTAACAGATC ((((((....)))))) | -37.1 kcal/mol | 50.4 °C |
| GATCTGCTAGCAGATC ((((((....)))))) | -48.5 kcal/mol | 60.9 °C |
| GATCTGCTCACAGATC ((((((....)))))) | -36.9 kcal/mol | 51.6 °C |
| GATCTGCTGACAGATC ((((((....)))))) | -39.7 kcal/mol | 50.5 °C |
| GATCTGCTGCCAGATC ((((((....)))))) | -39.2 kcal/mol | 49.8 °C |
